Assay outcomes (PubChem BioAssay)
TNAP act hiacc – TNAP (human) activation, high acceptor; AID 1136; activation factor at 20 µM; 200,000 tested, under 10 active; purified TNAP, CDP-star luminescence, 1 M DEA, 30 min; stronger effect = higher value; 0 = EDTA background, 1 = DMSO-only activity; P05186;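 active = activation factor at least 2 at 20 µM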
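Dosing: 20 µM single point. System: human TNAP. Amount: TNAP 1/800 final. Incubation: 30 min, room temperature. Read-out: TNAP activation factor scaled between EDTA and DMSO control wells. Signal: luminescence from CDP-star hydrolysis. Medium: 1 M DEA, pH 9.8, Mg2+, Zn2+. Control set: EDTA negative control, DMSO positive control.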
PMI act hi M6P – increases human PMI activity with near-saturating mannose 6-phosphate. AID 1216. coupled PMI enzyme assay, resazurin fluorescence, 20 min; stronger effect = higher value; 1 = untreated enzyme, 0 = substrate-free blank. activation factor at 20 µM. 190,000 tested, 0.34% active. P34949;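 active = activation factor of 2 or more at 20 µM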
Target sequence (P34949 whole entry, looked up): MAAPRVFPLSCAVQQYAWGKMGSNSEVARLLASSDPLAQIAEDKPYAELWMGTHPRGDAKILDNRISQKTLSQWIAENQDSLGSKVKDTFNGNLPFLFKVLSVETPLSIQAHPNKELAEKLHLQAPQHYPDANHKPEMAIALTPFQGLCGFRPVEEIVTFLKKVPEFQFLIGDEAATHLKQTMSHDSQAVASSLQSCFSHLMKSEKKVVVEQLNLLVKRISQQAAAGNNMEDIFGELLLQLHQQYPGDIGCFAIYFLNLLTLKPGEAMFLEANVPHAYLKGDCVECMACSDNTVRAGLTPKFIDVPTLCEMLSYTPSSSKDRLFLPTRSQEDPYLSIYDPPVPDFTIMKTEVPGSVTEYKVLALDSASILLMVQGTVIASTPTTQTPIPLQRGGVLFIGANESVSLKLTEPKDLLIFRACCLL
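Technique: Diaphorase-driven resazurin-to-resorufin fluorescence, excitation 544, emission 590 nm | Assay system: Human PMI in coupled enzyme assay | Times: Enzyme reaction with compound 20 min at room temperature | Medium: HEPES-buffered pH 7.4 with magnesium and detergent | Reagent: Mannose-6-phosphate 1.0 mM (near-saturating) plus 0.22 mM NADP+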
PMI act – increases human mannose-6-phosphate isomerase activity; purified human PMI, coupled resazurin fluorescence, 20 min; stronger effect = higher value; 1 = vehicle control, 0 substrate-free wells; activation factor at 20 µM; 190,000 tested, 0.005% active; P34949;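 active = activation factor of 2 or more at 20 µM, relative to plate controls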
TNAP inh hi DEA – TNAP (human) inhibition, high acceptor; inhibition, % at 20 µM; 200,000 tested, 0.03% active; purified TNAP, CDP-star luminescence, 1 M DEA; P05186; AID 1135;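 active = over 50% inhibition of tissue-nonspecific alkaline phosphatase at 20 µM in the single-dose screen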
TNAP inh no acc – TNAP (human) inhibition, acceptor-free conditions; inhibition, % at 20 µM; AID 1012; purified TNAP, CDP-star luminescence, 30 min; P05186; 200,000 tested, 0.26% active;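 active = tissue-nonspecific alkaline phosphatase inhibition above about 50% at 20 µM in the single-dose screen, limit read from the data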
Large screens that a line does not name were inactive. Rows were chosen to be rich in hits. Some 0.64% of all compounds tested hit in one or more screens of this group.

CCOc1cc(/C=N/Nc2ccccc2Cl)ccc1OCC(=O)O	PMI act hi M6P 3.1
O=C(CSc1nc2ncccc2[nH]1)c1ccc(F)cc1	TNAP inh no acc 54
COc1ccc(-c2cnnc(N/N=C/c3ccc(O)c(O)c3)n2)cc1	TNAP inh no acc 56.2
COc1ccc(-c2cc(C(=O)O)[nH]n2)cc1OC	none
COc1ccc(OC)c(/C=N/NC(=O)CCc2ccc(O)c(O)c2)c1	TNAP inh no acc 62
Nc1c(C(=O)O)sc2nc(-c3ccccc3)c3c(c12)CCCC3	PMI act hi M6P 2.2
CC(C)(C)C1CCC(=NNC(=O)C(=O)NCc2cccnc2)CC1 (configuration not stated)	none
Cc1c(Br)c(=O)oc2c(Br)c(O)c(O)cc12	TNAP inh no acc 50.0
NC(=O)CSc1nnc(-c2ccc3c(c2)OCO3)o1	none
Cc1ccc(N2C(=O)C3C(C2=O)C(C(=O)c2ccc(Cl)cc2)N2CCCC32)cc1 (configuration not stated)	PMI act hi M6P 2
CCOC(=O)C1=C(C)NC2=C(C(=O)CC(C)(C)C2)C1c1ccc2c(c1)CCCN2C (configuration not stated)	PMI act hi M6P 2
Cc1sc(N/N=C/c2cccnc2)nc1-c1ccc(Cl)cc1	none
O=C(NCCCn1ccnc1)c1nn2c(C(F)(F)F)cc(-c3ccc(Br)cc3)nc2c1Cl	none
COc1ccc(-c2cc(-c3cc(C)ccc3O)[nH]n2)cc1	none
COc1ccc(N2CCN(C(=O)[C@H](Cc3c[nH]c4ccccc34)NC(C)=O)CC2)cc1	none
Cc1nc2sc(C(N)=O)c(N)c2c(C)c1CC(=O)c1ccccc1	PMI act hi M6P 2
O=C1CCN(C(=O)Nc2ccccc2Cl)N1	PMI act hi M6P 2.2
N#Cc1ccccc1S(=O)(=O)N1CCN(CC(O)c2ccccc2)CC1 (configuration not stated)	none
O=S1(=O)N=C(Nc2nncs2)c2ccccc21	TNAP inh no acc 60.8
Cc1[nH]nc2c1/C(=N\O)CC(C)(C)C2	none
COc1ccc2nc(-n3c(O)c(C4=c5ccccc5=NC4=O)[nH]c3=S)sc2c1	TNAP inh hi DEA 87.6
Cc1ccc(NC(=O)C2CCN(S(=O)(=O)c3c(C)n[nH]c3C)CC2)nc1	TNAP inh no acc 55
NS(=O)(=O)c1cccc(NC(=S)NC(=O)c2cccc([N+](=O)[O-])c2)c1	TNAP inh no acc 69.6
COc1ccc(C(=O)CSc2nc(C)cc(=O)[nH]2)cc1	none
Cc1ccc(NC(=O)C2CCN(S(=O)(=O)c3cnc[nH]3)CC2)nc1	none
O=C(c1ccco1)N1CCN(Cc2cn[nH]c2-c2ccc(F)cc2F)CC1	TNAP inh no acc 78.4
Cc1ccc(NC(=O)CN(c2ccc(Cl)cc2)S(=O)(=O)c2cc([N+](=O)[O-])ccc2Cl)c(C)c1	none
CC(C)c1csc(CN2CCC(CO)(Cc3cccc(F)c3)CC2)n1	none
O=C1/C(=C/c2ccc(O)c(O)c2)SC(=S)N1Nc1ccccc1	TNAP inh hi DEA 88.4, TNAP inh no acc 93.7
COc1cc(/C=C2\SC(c3ccc(C)cc3)=NC2=O)ccc1O	none
COCc1ccc(CN2CCc3c([nH]c4ccccc34)C2CC(C)C)o1 (configuration not stated)	none
CC(=O)Nc1cc(-c2ccc(Cl)cc2)[nH]n1	TNAP inh no acc 88 (no result: PMI act hi M6P, PMI act)
C=CCOc1c(Br)cc(/C=N/n2c(CC)n[nH]c2=S)cc1Br	TNAP inh no acc 59
Cc1ccc(S(=O)(=O)CC(=O)c2cc(C)c(O)c(C)c2)cc1	none
COc1ccc(-c2cc(-c3ccc(OC)cc3)[nH]n2)cc1	TNAP inh no acc 66
COc1ccc(-c2nc(N)n[nH]2)cc1	TNAP inh no acc 62.6
COc1ccc(OC)c(/C=N/NC(=O)CC(=O)NCc2ccccc2)c1	none
CCOC(=O)C1=NN(N=O)C2(CC(=O)N(c3cc(C)cc(C)c3)C2=O)C1 (configuration not stated)	PMI act hi M6P 2.2
Cc1c(N=C2N=C(NC(=O)c3ccc(F)cc3)c3ccccc32)c(=O)n(-c2ccccc2)n1C	none
COC(=O)c1cc(-c2ccc(Br)cc2)on1	none
CCS(=O)(=O)n1nc(-c2ccc(Cl)cc2)nc1N	none
Cc1ccc(S(=O)(=O)NCc2ccc(C(=O)NCCCN3CCC(Cc4ccccc4)CC3)cc2)cc1	none
Cc1nnc2c3cnn(-c4ccc(Cl)cc4)c3ncn12	TNAP inh no acc 67
CCOc1ccc(-c2cc(C(=O)NN)[nH]n2)cc1	TNAP inh no acc 67.0
CC(C)NCCCCOc1ccc(Br)cc1Cl	none
O=C1OCC(c2ccccc2)=C1c1ccc(S(=O)(=O)N2CCOCC2)s1	PMI act hi M6P 2
CC(C)N1CCc2c(sc(NC(=S)NC(=O)c3ccccc3)c2C#N)C1	none
O=C(CSc1nnnn1-c1cccc2ccccc12)NC(C(=O)O)(c1ccccc1)c1ccccc1	none
Cn1c(=O)[nH]c(=O)c2c1nc(Br)n2C/C=N/Nc1ccccc1	PMI act hi M6P 3, PMI act 2
COCc1cc(C)nc2sc(C(=O)N3CCCC3)c(N)c12	none
Cc1cc(C)c2c(N=NN(C)C)[nH]nc2n1	TNAP inh no acc 52.4
COc1ccc(-c2nc(SC)n(S(=O)(=O)c3ccccc3)n2)cc1	none
COc1cc(C(=O)Nc2nc(OC)c(-c3ccccc3)c(OC)n2)cc(OC)c1OC	none
Cc1nc(CC(=O)c2ccc(O)cc2O)cs1	none
CC(C)(C)c1ccc(-c2cn(-c3ccc(Br)cc3)c3[n+]2CCCS3)cc1	none
COc1ccc(C(=O)N2CCN(Cc3cn[nH]c3-c3ccc(OC)cc3F)CC2)cc1	TNAP inh no acc 81.9
COc1cccc(CSc2ccc(S(=O)(=O)N3CCOCC3)cc2C(=O)NCC2CCCO2)c1OC (configuration not stated)	none
CCC(C(=O)O)P(=O)(c1ccc(Cl)cc1)c1ccc(Cl)cc1 (configuration not stated)	none
CN(CC(=O)Nc1ccc(N2CCOCC2)cc1)CC(=O)Nc1ccccc1C#N	TNAP inh no acc 50
CCC1N=C(SC)NC(C)=C1C(=O)c1ccccc1 (configuration not stated)	none
Clc1ccccc1-c1nc(-c2ccccc2)n[nH]1	TNAP inh no acc 91
O=c1cc(-c2ccccc2)[nH]c2nc3ccccc3n12	none
Cc1ccc(S(=O)(=O)NC(=O)NN2CCCCCC2)cc1	PMI act hi M6P 2
O=C(O)c1cccc(N/N=C/C2=C(Cl)c3cc(Cl)ccc3SC2)c1	PMI act hi M6P 2.5
COc1ccc(-n2c3c(cc(C(=O)NNc4ccccc4C)c2=O)C(=O)CC(C)(C)C3)cc1	PMI act hi M6P 2
Cc1cc(C)c2c(NC(N)=S)n[nH]c2n1	none
CCOC(=O)c1c(NC(=O)COC(=O)C2CC2C)sc(C)c1C (configuration not stated)	none
CCn1c(SCC(=O)Nc2sc3c(c2C#N)CCCC3)nnc1-c1ccco1	TNAP inh hi DEA 52.6
COc1ccc(NC(=O)CSc2nc3ncccc3[nH]2)cc1OC	none
O=C(Nc1ccccc1N1CCCC1)c1ccc(Br)o1	PMI act hi M6P 2.1
